One assay deals with T1, Adenosine receptor A1 (Homo sapiens, UniProt P30542).
T1 sequence (P30542 whole entry): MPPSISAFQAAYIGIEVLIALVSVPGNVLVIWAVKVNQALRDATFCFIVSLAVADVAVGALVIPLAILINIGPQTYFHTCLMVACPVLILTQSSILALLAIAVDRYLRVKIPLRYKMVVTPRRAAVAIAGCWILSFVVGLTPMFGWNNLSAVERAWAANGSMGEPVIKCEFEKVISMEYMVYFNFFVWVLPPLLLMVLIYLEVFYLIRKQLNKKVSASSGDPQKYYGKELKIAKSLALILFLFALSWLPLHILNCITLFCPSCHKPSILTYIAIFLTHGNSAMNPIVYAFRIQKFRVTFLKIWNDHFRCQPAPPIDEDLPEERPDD
As to the kind of experiment: Displacement of [3H]R-PIA from human adenosine A1 receptor expressed in CHO cells. In kind it is cell-based.

A further assay concerns the target T2, Adenosine receptor A3 (Homo sapiens, UniProt P0DMS8).
T2 sequence (P0DMS8 whole entry): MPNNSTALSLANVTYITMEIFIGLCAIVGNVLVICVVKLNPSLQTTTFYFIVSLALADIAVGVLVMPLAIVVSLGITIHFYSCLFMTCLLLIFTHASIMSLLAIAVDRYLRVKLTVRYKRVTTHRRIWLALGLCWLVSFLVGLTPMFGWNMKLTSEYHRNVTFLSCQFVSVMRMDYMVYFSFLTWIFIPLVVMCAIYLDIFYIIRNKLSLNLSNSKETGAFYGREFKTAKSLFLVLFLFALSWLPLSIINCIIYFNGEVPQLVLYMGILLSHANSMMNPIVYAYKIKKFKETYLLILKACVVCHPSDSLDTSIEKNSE
The experiment in a line: Displacement of [125I]I-AB-MECA from human adenosine A3 receptor expressed in CHO cells. It counts as cell-based.

In assay [1] the target is T3, Adenosine receptor A2a (Homo sapiens, UniProt P29274). As to the kind of experiment: Displacement of [3H]2-[p-(2-carboxyethyl)phenyl-ethylamino]-5'-N-ethylcarboxamidoadenosine from human adenosine A2a receptor expressed in HEK293 cells. It counts as cell-based.
Target sequence in this assay (P29274 whole entry): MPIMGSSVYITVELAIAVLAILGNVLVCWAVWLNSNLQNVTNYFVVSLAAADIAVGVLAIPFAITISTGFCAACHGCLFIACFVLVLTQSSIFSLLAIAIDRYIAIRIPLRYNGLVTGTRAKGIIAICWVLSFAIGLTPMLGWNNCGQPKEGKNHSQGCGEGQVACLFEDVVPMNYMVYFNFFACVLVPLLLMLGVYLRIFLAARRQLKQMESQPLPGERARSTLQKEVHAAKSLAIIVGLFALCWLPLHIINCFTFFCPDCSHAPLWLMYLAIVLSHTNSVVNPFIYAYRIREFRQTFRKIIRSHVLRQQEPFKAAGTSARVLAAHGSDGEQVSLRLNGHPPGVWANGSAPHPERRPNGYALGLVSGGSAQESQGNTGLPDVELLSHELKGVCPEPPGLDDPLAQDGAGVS
Assay [2] deals with T4, Adenosine receptor A1 (Homo sapiens) (UniProt P30542).
T4 sequence (whole entry): T1 sequence (P30542 whole entry)
The experiment in a line: Displacement of [3H]R-PIA from human adenosine A1 receptor expressed in CHO cells at 10 uM. It counts as cell-based. The method, boiled down:
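Single-point test at 10 μM on membranes of CHO cells stably expressing human A1 receptor, read as percent inhibition of [3H]R-PIA agonist binding. Nonspecific binding was defined with 10 μM NECA.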

The species named for assay [3] is Homo sapiens. The experiment in a line: Selectivity ratio of Ki for human adenosine A3 receptor to Ki for human adenosine A2A receptor.
Assay [4] concerns the target T3, Adenosine receptor A2a. As to the kind of experiment: Displacement of [3H]4-[2-[7-amino-2-(2-furyl)-1,2,4-triazolo[1,5-a][1,3,5]triazin-5-yl-amino]ethylphenol from human adenosine A2a receptor K150A mutant expressed in COS-7 cells assessed as radioligand Bmax per mg of protein compound preincubated for 30 mins.
Target sequence in this assay (P29274 whole entry, looked up): as the sequence (P29274 whole entry) above
For assay [5], the target named is T3, Adenosine receptor A2a. As to the kind of experiment: Agonist activity at human adenosine A2a receptor expressed in CHO cells assessed as stimulation of cAMP formation after 24 hrs. In kind it is functional, cell-based.
Target sequence in this assay (P29274 whole entry): as above
The target of assay [6] is T3, Adenosine receptor A2a. The experiment in a line: Displacement of [3H]4-[2-[7-amino-2-(2-furyl)-1,2,4-triazolo[1,5-a][1,3,5]triazin-5-yl-amino]ethylphenol from human adenosine A2a receptor K153A mutant expressed in COS-7 cells assessed as radioligand Bmax per mg of protein compound preincubated for 30 mins.
Target sequence in this assay (P29274 whole entry, looked up): as the sequence (P29274 whole entry) above
For assay [7], the target named is T3, Adenosine receptor A2a. The experiment in a line: Displacement of [3H]2-[p-(2-carboxyethyl)phenyl-ethylamino]-5'-N-ethylcarboxamidoadenosine from human adenosine A2a receptor expressed in HEK293 cells assessed as radioligand binding at 1 uM preincubated for 30 mins. In kind it is cell-based. The gist of the method: (§1)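 Membranes of HEK293 cells stably expressing human A2A receptor were preincubated with compound (1 μM, 30 min). Membranes were then washed by repeated centrifugation cycles. Residual specific binding was measured with agonist [3H]CGS21680 (10 nM) or antagonist [3H]7 (1.0 nM) and expressed as percent binding remaining.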
Target sequence in this assay (P29274 whole entry): as above

For assay [8], the target named is T3, Adenosine receptor A2a. As to the kind of experiment: Displacement of [3H]4-[2-[7-amino-2-(2-furyl)-1,2,4-triazolo[1,5-a][1,3,5]triazin-5-yl-amino]ethylphenol from human adenosine A2a receptor expressed in HEK293 cells assessed as radioligand binding at 1 uM preincubated for 30 mins. In kind it is cell-based. The method, boiled down:
as §1
Target sequence in this assay (P29274 whole entry): as above

The target of assay [9] is T3, Adenosine receptor A2a. The experiment in a line: Displacement of [3H]4-[2-[7-amino-2-(2-furyl)-1,2,4-triazolo[1,5-a][1,3,5]triazin-5-yl-amino]ethylphenol from wild type human adenosine A2a receptor expressed in COS-7 cells assessed as radioligand Kd compound preincubated for 30 mins.
Target sequence in this assay (P29274 whole entry): as above
The species named for assay [10] is Homo sapiens. The experiment in a line: Selectivity ratio of Ki for human adenosine A1 receptor to Ki for human adenosine A2A receptor.

As for `CCNC(=O)[C@H]1O[C@@H](n2cnc3c(N)nc(NCCc4ccc(CCC(=O)Nc5ccc(O)c([N+](=O)[O-])c5)cc4)nc32)[C@H](O)[C@@H]1O`, the inhibition constant Ki on Adenosine receptor A1 worked out at 1890 nM; on Adenosine receptor A3, 171 nM; at Adenosine receptor A2a [1] it was 267 nM.
Consider `CCNC(=O)[C@H]1O[C@@H](n2cnc3c(N)nc(NCCc4ccc(CCC(=O)Nc5ccc(OC(=O)CCCCN=[N+]=[N-])c([N+](=O)[O-])c5)cc4)nc32)[C@H](O)[C@@H]1O`, for which, in assay [2], the inhibition came out at 30%. Besides, the inhibitory constant (Ki) amounted to 1810 nM at Adenosine receptor A3 and 4360 nM on Adenosine receptor A2a [1].
The corresponding values for `CCNC(=O)[C@H]1O[C@@H](n2cnc3c(N)nc(NCCc4ccc(CCC(=O)Nc5ccc(OC(=O)CCCC[C@@H]6SC[C@@H]7NC(=O)N[C@@H]76)c([N+](=O)[O-])c5)cc4)nc32)[C@H](O)[C@@H]1O` are 37%, 1960 nM and 3280 nM.
As for `CCNC(=O)[C@H]1O[C@@H](n2cnc3c(N)nc(NCCc4ccc(CCC(=O)Nc5ccc(OC(C)=O)c([N+](=O)[O-])c5)cc4)nc32)[C@H](O)[C@@H]1O`, the Ratio Ki in the assay filed under Homo sapiens [3] is 9; in the assay listed under Homo sapiens [10] it was 22. Further, the values for the Bmax at Adenosine receptor A2a [4] and on Adenosine receptor A2a [6] were 0.2 pmol and 1.65 pmol, respectively. The EC50 at Adenosine receptor A2a [5] was 2.12 nM. In addition, the Activity on Adenosine receptor A2a [7] came to 19%; on Adenosine receptor A2a [8] it was 11%. The Ki was found to be 500 nM at Adenosine receptor A1, 207 nM on Adenosine receptor A3 and 23 nM at Adenosine receptor A2a [1]. In addition, the dissociation constant (Kd) at Adenosine receptor A2a [9] turned out to be 2.24 nM.

The record behind these values is ChEMBL document CHEMBL3352600, “Structure-Based Design of Reactive Nucleosides for Site-Specific Modification of the A2A Adenosine Receptor” (ACS Med Chem Lett, 2014).
